Laboratory results reported in ChEMBL document CHEMBL1806419, “18β-Glycyrrhetinic acid derivatives induced mitochondrial-mediated apoptosis through reactive oxygen species-mediated p53 activation in NTUB1 cells” (Bioorg Med Chem, 2011).
Active and inactive are the calls of the source. The calls are words filed in the database; no cut-off is given here.

How the values were obtained:
[1] = Cell cycle arrest in human NTUB1 cells assessed as accumulation at S phase at 75 uM after 24 hrs by propidium iodide staining based flow cytometric analysis (reference value: 20.37%); type: functional
Procedure, shortened: (§1)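 8×10^5 NTUB1 cells plated, treated 24 h (alongside 10 µM cisplatin, 1 mM NAC, 50 µM H2O2 controls); harvested by trypsinization, fixed overnight in ice-cold MeOH at −20 °C, stained with 50 µg/mL propidium iodide plus 50 µg/mL RNase A in PBS 30 min at room temperature; cell-cycle phase fractions and sub-G1 (apoptotic) DNA content by FACScan flow cytometry; three independent experiments.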

[2] = Induction of apoptosis in human NTUB1 cells assessed as increase in JC-1 probe monomers at 25 uM after 24 hrs by flow cytometric analysis; type: functional
Procedure, shortened: (§2)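 NTUB1 cells (3×10^5) treated with 10, 25 or 50 µM (10 µM CCCP control), then loaded with 1 µM JC-1 in medium 30 min; washed in PBS, trypsinized, resuspended in PBS/2% BSA; green monomer (R2) and red aggregate (R1) fluorescence by flow cytometry, aggregate/monomer ratio representing membrane potential.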

[3] = target: Cellular tumor antigen p53 (Homo sapiens) (UniProt P04637); experiment: Increase in p53 phosphorylation in human NTUB1 cells after 24 hrs by Western blot analysis; type: cell-based
Procedure, shortened: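 NTUB1 cells exposed 24 h to 0–50 µM (10 µM cisplatin comparator), or to 50 µM with or without 1 mM NAC; lysed in boiled sample buffer, SDS–PAGE, nitrocellulose semi-dry transfer, milk-blocked in TBST, primary antibodies (p-p53 Ser15, p53 DO1, β-actin) overnight at 4 °C, secondary 1 h, ECL detection; triplicate experiments.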

[4] = Cell cycle arrest in human NTUB1 cells assessed as accumulation at G2/M phase at 75 uM after 24 hrs by propidium iodide staining based flow cytometric analysis (reference value: 20.37%); type: functional; procedure, shortened: as §1
[5] = Cytotoxicity against immortalized human SV-HUC1 cells after 72 hrs by MTT assay; type: cell-based; conditions: sv-huc1, 72 h
Procedure, shortened: (§3)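 Cells seeded 1800/well in 96-well plates, preincubated overnight at 37 °C, then exposed to graded concentrations for 72 h at 37 °C (NTUB1, PC3 in RPMI 1640; SV-HUC1 in F12; 10% FBS, 5% CO2). MTT (2 mg/mL) added 3 h, formazan dissolved in DMSO, absorbance 540 nm; viability as percent of control; IC50 by median-effect analysis, mean ± SD.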

[6] = Increase in ROS generation in human NTUB1 cells at 10 uM after 24 hrs by H2DCFDA staining based flow cytometeric analysis relative to control; type: functional
Procedure, shortened: (§4)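 NTUB1 cells (3×10^5 per 6 cm dish) treated 24 h (20 µM cisplatin and 1 mM NAC controls; medium-only control); 10 µM H2DCFDA added 30 min before harvest; trypsinized, PBS-washed, DCF green fluorescence (525 nm band pass, region M1) measured immediately by flow cytometry; percent change vs control; mean ± SD, n = 3.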

[7] = Cytotoxicity against human NTUB1 cells after 72 hrs by MTT assay; type: functional, cell-based; conditions: NTUB1, 72 h; procedure, shortened: as §3
[8] = Cell cycle arrest in human NTUB1 cells assessed as accumulation at G2/M phase at 50 uM after 24 hrs by propidium iodide staining based flow cytometric analysis (reference value: 20.37%); type: functional; procedure, shortened: as §1
NTUB1 = experiment: Induction of apoptosis in human NTUB1 cells assessed as activation of caspase 3 at 10 to 50 uM by Western blot analysis; type: functional, cell-based
[9] = Cell cycle arrest in human NTUB1 cells assessed as accumulation at S phase at 50 uM after 24 hrs by propidium iodide staining based flow cytometric analysis (reference value: 20.37%); type: functional; procedure, shortened: as §1
[10] = Cell cycle arrest in human NTUB1 cells assessed as accumulation at subG1 phase at 25 uM after 24 hrs by propidium iodide staining based flow cytometric analysis (reference value: 6.68%); type: functional; procedure, shortened: as §1
[11] = Cell cycle arrest in human NTUB1 cells assessed as accumulation at G1 phase at 50 uM after 24 hrs by propidium iodide staining based flow cytometric analysis (reference value: 50.64%); type: functional; procedure, shortened: as §1
[12] = Induction of apoptosis in human NTUB1 cells assessed as increase in JC-1 probe monomers at 50 uM after 24 hrs by flow cytometric analysis; type: functional; procedure, shortened: as §2
[13] = Increase in ROS generation in human NTUB1 cells at 25 uM after 24 hrs by H2DCFDA staining based flow cytometeric analysis relative to control; type: functional; procedure, shortened: as §4
[14] = Cell cycle arrest in human NTUB1 cells assessed as accumulation at S phase at 25 uM after 24 hrs by propidium iodide staining based flow cytometric analysis (reference value: 20.37%); type: functional; procedure, shortened: as §1
[15] = Induction of apoptosis in human NTUB1 cells assessed as decrease in JC-1 aggregation at 25 uM after 24 hrs by flow cytometric analysis; type: functional; set-up: scale not given: the % may be the effect or the level left; procedure, shortened: as §2
[16] = Cell cycle arrest in human NTUB1 cells assessed as accumulation at G1 phase at 25 uM after 24 hrs by propidium iodide staining based flow cytometric analysis (reference value: 50.64%); type: functional; procedure, shortened: as §1
[17] = Induction of apoptosis in human NTUB1 cells assessed as decrease in JC-1 aggregation at 10 uM after 24 hrs by flow cytometric analysis; type: functional; set-up: scale not given: the % may be the effect or the level left
Procedure, shortened: (§5)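 NTUB1 bladder carcinoma cells (3 × 10^5) in RPMI 1640 with 10% FBS at 37 °C, 5% CO2, exposed to test agent (10, 25 or 50 µM) with 10 µM CCCP as positive control. Stained 30 min with 1 µM JC-1 in medium, washed, trypsinised, resuspended in PBS/2% BSA. Flow cytometry read green monomer and red aggregate fluorescence; the aggregate/monomer ratio represents membrane potential.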

[18] = Cell cycle arrest in human NTUB1 cells assessed as accumulation at G1 phase at 75 uM after 24 hrs by propidium iodide staining based flow cytometric analysis (reference value: 50.64%); type: functional; procedure, shortened: as §1
[19] = Cell cycle arrest in human NTUB1 cells assessed as accumulation at subG1 phase at 50 uM after 24 hrs by propidium iodide staining based flow cytometric analysis (reference value: 6.68%); type: functional; procedure, shortened: as §1
[20] = Cell cycle arrest in human NTUB1 cells assessed as accumulation at G2/M phase at 25 uM after 24 hrs by propidium iodide staining based flow cytometric analysis (reference value: 20.37%); type: functional; procedure, shortened: as §1
[21] = Induction of apoptosis in human NTUB1 cells assessed as increase in JC-1 probe monomers at 10 uM after 24 hrs by flow cytometric analysis; type: functional; procedure, shortened: as §5
[22] = Cell cycle arrest in human NTUB1 cells assessed as accumulation at subG1 phase after 24 hrs by propidium iodide staining based flow cytometric analysis; type: functional; procedure, shortened: as §1
PC-3 = experiment: Cytotoxicity against human PC3 cells after 72 hrs by MTT assay; type: functional, cell-based; procedure, shortened: as §3
[23] = Induction of apoptosis in human NTUB1 cells assessed as decrease in JC-1 aggregation at 50 uM after 24 hrs by flow cytometric analysis; type: functional; set-up: scale not given: the % may be the effect or the level left; procedure, shortened: as §2
[24] = Cell cycle arrest in human NTUB1 cells assessed as accumulation at subG1 phase at 75 uM after 24 hrs by propidium iodide staining based flow cytometric analysis (reference value: 6.68%); type: functional; procedure, shortened: as §1

Cellular tumor antigen p53 (Homo sapiens), sequence (P04637 whole entry, looked up): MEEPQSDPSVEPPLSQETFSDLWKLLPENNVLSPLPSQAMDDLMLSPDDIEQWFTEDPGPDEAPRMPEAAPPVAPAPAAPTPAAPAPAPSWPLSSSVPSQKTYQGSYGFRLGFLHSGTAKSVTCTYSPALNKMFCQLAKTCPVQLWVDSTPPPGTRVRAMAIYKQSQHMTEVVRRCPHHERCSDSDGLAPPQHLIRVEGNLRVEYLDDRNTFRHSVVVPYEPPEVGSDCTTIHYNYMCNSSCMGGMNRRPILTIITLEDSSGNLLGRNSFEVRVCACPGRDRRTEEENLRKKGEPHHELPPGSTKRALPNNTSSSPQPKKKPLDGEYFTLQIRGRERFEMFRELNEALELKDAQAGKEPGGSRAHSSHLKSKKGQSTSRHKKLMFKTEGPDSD

## C=C(C)[C@@H]1CC[C@]2(C)[C@H](C(=O)C=C3[C@@H]4C[C@@](C)(C(=O)NC(C)C)CC[C@]4(C)CC[C@]32C)[C@@]1(C)CCC(=O)NC(C)C
[1]
  Activity: 2.79%
[2]
  Activity: 87.17%
[3]
  Activity: Dose-dependent effect
[4]
  Activity: 4%
[5]
  Activity: Non-toxic
[6]
  Activity: 66.1%
[7]
  IC50: 4.76 µM
[8]
  Activity: 5.22%
NTUB1
  Activity: inactive
[9]
  Activity: 3.15%
[10]
  Activity: 20.4%
[11]
  Activity: 35.7%
[12]
  Activity: 55.65%
[13]
  Activity: 85.6%
[14]
  Activity: 12.7%
[15]
  Activity: 12.65%
[16]
  Activity: 49.5%
[17]
  Activity: 5.45%
[18]
  Activity: 14.7%
[19]
  Activity: 55.7%
[20]
  Activity: 12.7%
[21]
  Activity: 94.14%
[22]
  Activity: Dose-dependent effect
PC-3
  Activity: Active
[23]
  Activity: 44.07%
[24]
  Activity: 78.4%
